SMILES strings stand for the structures. Calls of active or inactive are those of the source. The calls are words filed in the database; no cut-off is given here.

Results on 3 compounds are retold here after ChEMBL document CHEMBL4052679, “Design, synthesis and biological evaluation of novel indolin-2-ones as potent anticancer compounds” (Bioorg Med Chem Lett, 2017).

Experiment [1] concerns HCT-116. The experiment can be described thus: Growth inhibition of human HCT116 cells incubated for 3 days by MTT assay. The following applies: HCT-116, 72 h. A general note: Tetrazolium assays rely on reduction of a dye to a coloured formazan, in cell work by metabolically active cells.
Experiment [2] concerns MDA-MB-231. Kind of experiment: Growth inhibition of human MDA-MB-231 cells incubated for 3 days by SRB assay. Particulars: MDA-MB-231, 72 h. Type of experiment: functional, cell-based. A general note: Sulforhodamine B stains cellular protein and so reports cell mass.
The test system of experiment [3] is NCI-H1650. The experiment can be described thus: Growth inhibition of human NCI-H1650 cells incubated for 3 days by MTT assay. The following applies: NCI-H1650, 72 h.
Experiment [4] relates to BGC-823. Kind of experiment: Growth inhibition of human BGC823 cells incubated for 3 days by MTT assay. The following applies: BGC-823, 72 h.
The test system of experiment [5] is MDA-MB-231. The experiment can be described thus: Induction of cell cycle arrest in human MDA-MB-231 cells assessed as increase in accumulation at subG1 phase at 5 times IC50 incubated for 24 hrs by propidium iodide staining based flow cytometry. It counts as functional. The gist of the method: (§1)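 MDA-MB-231 cells exposed 24 h. Combretastatin A-4 at 200 nM served as reference for G2/M arrest. Cells were then fixed, stained with propidium iodide, and phase distribution was read on a flow cytometer.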
In general terms: A flow cytometer gives signals particle by particle.

In experiment [6] the test system is A2780. The experiment can be described thus: Growth inhibition of human A2780 cells incubated for 3 days by MTT assay. Particulars: A2780, 72 h.
Experiment [7] in a line: Growth inhibition of human KBVIN cells incubated for 3 days by SRB assay. It counts as functional, cell-based. Particulars: 72 h.
The subject of experiment [8] is A549. Kind of experiment: Growth inhibition of human A549 cells incubated for 3 days by SRB assay. Type of experiment: functional, cell-based. Particulars: A549, 72 h.
For experiment [9], the target named is CDK9/cyclin T1 (Homo sapiens) (UniProt O60563+P50750). The experiment can be described thus: Inhibition of CDK9/Cyclin T1 (unknown origin) at 10 uM. Type of experiment: protein-complex assay.
The subject of experiment [10] is HepG2. Kind of experiment: Growth inhibition of human HepG2 cells incubated for 3 days by MTT assay. The following applies: HepG2, 72 h.
Experiment [11] deals with Cyclin-dependent kinase 2/cyclin E1 (Homo sapiens) (UniProt P24864+P24941). Kind of experiment: Inhibition of CDK2/Cyclin E1 (unknown origin) at 10 uM. It counts as protein-complex assay.
Experiment [12] deals with MCF7. The experiment can be described thus: Growth inhibition of human MCF7 cells incubated for 3 days by SRB assay. Type of experiment: functional, cell-based. Particulars: MCF7, 72 h.
For experiment [13], the system named is KB. The experiment can be described thus: Growth inhibition of human KB cells incubated for 3 days by SRB assay. Particulars: 72 h. Type of experiment: functional, cell-based.
For experiment [14], the system named is HCT-116. The experiment can be described thus: Growth inhibition of human HCT116 cells at 10 uM incubated for 3 days by MTT assay.
For experiment [15], the system named is BGC-823. Kind of experiment: Growth inhibition of human BGC823 cells at 10 uM incubated for 3 days by MTT assay.
The subject of experiment [16] is NCI-H1650. Kind of experiment: Growth inhibition of human NCI-H1650 cells at 10 uM incubated for 3 days by MTT assay.
For experiment [17], the species on record is Homo sapiens. Kind of experiment: Induction of microtubule destabilization in human MDA-MB-231 cells at 5 times IC50 incubated for 24 hrs by fluorescent microscopy. It counts as cell-based. In a few lines: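 MDA-MB-231 cells treated 24 h alongside a DMSO control. Cells were fixed and immunostained for α-tubulin and phosphorylated histone H3, with DAPI for DNA. The microtubule network was judged in interphase cells (phospho-H3-negative) by confocal fluorescence microscopy with ×63 or ×40 objectives.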

The test system of experiment [18] is HepG2. The experiment can be described thus: Growth inhibition of human HepG2 cells at 10 uM incubated for 3 days by MTT assay.
The test system of experiment [19] is A2780. The experiment can be described thus: Growth inhibition of human A2780 cells at 10 uM incubated for 3 days by MTT assay.
Experiment [20] relates to MDA-MB-231. Kind of experiment: Induction of cell cycle arrest in human MDA-MB-231 cells assessed as increase in accumulation at G2/M phase at 5 times IC50 incubated for 24 hrs by propidium iodide staining based flow cytometry. It counts as functional. In a few lines: as §1

Usually IC50 stands for the concentration at which inhibition is half-maximal. A lower IC50 goes with greater potency in that assay. Take `CN1CCN(c2cccc(N/C=C3\C(=O)Nc4ccc(NC(=O)c5c(F)cccc5F)cc43)c2)CC1`: the IC50 was determined as 2.15 µM in experiment [1]; 4.43 µM in experiment [2]; 1.63 µM in experiment [3]; 2.67 µM in experiment [4]; 2.03 µM in [6]; 7.86 µM in experiment [7]. Moreover, the IC50 in [8] was 4.75 µM; in experiment [10] it was 3.03 µM; in [12], 4.44 µM; in [13], 4.4 µM. Besides, in experiment [5], the outcome was Active. The inhibition result in experiment [9] and in experiment [11] was “inactive” each time.

With `O=C1Nc2ccccc2/C1=C1/Nc2ccccc2/C1=N\O`, the half-maximal inhibitory concentration (IC50) in experiment [2] came out at 7.59 µM; in experiment [7], 5.17 µM; in [8], 5.82 µM; in experiment [12], 6.81 µM; in experiment [13], 5.34 µM. The “growth inhibition (GI)” value in [14], in experiment [15], in experiment [16], in [18] and in experiment [19] was “inactive” in each case. In addition, the outcome in [17] was inactive. Besides, the result in experiment [20] was Active.

As for `O=C1Nc2ccc(F)cc2/C1=C\C(=O)c1ccc2c(c1)OCO2`, the IC50 in [1] was 0.76 µM; in [2], 5.31 µM; in experiment [3], 1.22 µM; in experiment [4], 4.09 µM; in experiment [6], 1.12 µM; in [7] it was > 10 µM. Moreover, the IC50 in experiment [8] is > 10 µM; in experiment [10] it was 2.28 µM; in experiment [12] it was > 10 µM; in [13], > 10 µM. In addition, the outcome in experiment [17] and in experiment [20] was Active. Also, the inhibition result in experiment [9] and in experiment [11] was “inactive” in each case.
